Data on two molecules can be found in ChEMBL document CHEMBL4359883, “4(1H)-quinolone derivatives overcome acquired resistance to anti-microtubule agents by targeting the colchicine site of β-tubulin” (Eur J Med Chem, 2019).

Molecules are shown by their SMILES. pIC50: −log10 of the molar value. Active and inactive are the calls of the source. No cut-off for these calls is given here.

For test [1], the species on record is Homo sapiens. Description: Effect on p-gp expression in human KBtax cells at 30 to 60 nM after 24 hrs by immunoblotting analysis. The format is functional, cell-based. A general note: A western blot detects proteins with antibodies after separation by electrophoresis.
Test [2] is described as follows: Selectivity index, ratio of IC50 for human KBtax cells to IC50 for human KB cells. The format is functional.
For test [3], the system named is KB. As to the kind of experiment: Antiproliferative activity against human KB cells assessed as reduction in cell viability after 72 hrs by MTS assay. The format is functional, cell-based. A digest of the protocol:
(§1)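 Cells plated at 2000/well, cultured overnight, then exposed to a range of compound concentrations for 72 h. MTS reagent added for 1–4 h at 37 °C and absorbance read at 490 nm. Cultured in RPMI 1640 or DMEM with 10% heat-inactivated FBS under 5% CO2. Data are the mean of three determinations.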
(Tetrazolium assays rely on reduction of a dye to a coloured formazan, in cell work by metabolically active cells.)

Test [4] deals with BT-549. Description: Antiproliferative activity against human BT549 cells assessed as reduction in cell viability after 72 hrs by MTS assay. The format is functional, cell-based. Conditions: BT-549, 72 h. A digest of the protocol:
as §1

For test [5], the system named is NCI-H1975. As to the kind of experiment: Antitumour activity against human NCI-H1975 cells xenografted in Balb/c mouse assessed as tumour size at 8 mg/kg, ip administered three times per week and measured on day 21 (reference value: 2153 +/- 126.3 mm3). The format is functional. A digest of the protocol: (§2)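 H1975 tumours grown in the right flank of 6-week-old BALB/c nude mice. DMSO vehicle or 4 or 8 mg/kg compound in DMSO given ip three times weekly. Tumour volume calculated as 0.5W²L before each dose and compared on day 21.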
Background: In xenograft studies the graft and the host belong to different species.

Test [6] has as its target T1, Tubulin (Homo sapiens) (UniProt P68371+Q9H4B7+P0DPH7+P68366+Q13509+Q71U36+P04350+Q3ZCM7+P07437+P68363+Q9BQE3+Q6PEY2+Q13885+Q9BVA1+Q9BUF5). As to the kind of experiment: Inhibition of microtubule polymerization in human KBtax cells at 30 nM after 6 hrs by DAPI staining based scanning confocal microscopic analysis. The format is cell-based. A digest of the protocol:
(§3)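 Cells exposed for 6 h, fixed in 3.7% paraformaldehyde, permeabilized with 0.1% Triton X-100. Stained with anti-α-tubulin (1:1000) overnight at 4 °C, FITC secondary 1 h at 37 °C, nuclei counterstained with DAPI. Imaged by confocal laser scanning microscopy.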

Test [7] in a line: Antiproliferative activity against human CCRF-CEM/VBL cells assessed as reduction in cell viability after 72 hrs by MTS assay. The format is functional, cell-based. A digest of the protocol:
as §1

The subject of test [8] is Homo sapiens. As to the kind of experiment: Induction of apoptosis in human KBtax cells xenografted in Balb/c mouse at 8 mg/kg, ip administered 3 times per week and measured after 21 days by TUNEL staining based histological analysis. The format is functional, organism-based. A digest of the protocol:
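1×10^7 KBtax cells injected subcutaneously into the right flank of 6-week-old BALB/c nude mice (n = 5 per group). Once tumors established, compound in DMSO given ip three times a week for 21 days. Tumor sections stained with H&E and by TUNEL.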

Test [9] can be described thus: Antiproliferative activity against human KBtax cells assessed as reduction in cell viability after 72 hrs by MTS assay. The format is functional, cell-based. A digest of the protocol: as §1
Test [10] concerns NCI-H1975. As to the kind of experiment: Antiproliferative activity against human NCI-H1975 cells assessed as reduction in cell viability after 72 hrs by MTS assay. Conditions: NCI-H1975, 72 h. The format is functional, cell-based. A digest of the protocol:
as §1

Test [11] is described as follows: Antiproliferative activity against human 37T cells assessed as reduction in cell viability after 72 hrs by MTS assay. The format is functional, cell-based. A digest of the protocol: as §1
The subject of test [12] is CCRF-CEM. As to the kind of experiment: Antiproliferative activity against human CCRF-CEM cells assessed as reduction in cell viability after 72 hrs by MTS assay. The format is functional, cell-based. A digest of the protocol:
as §1

The test system of test [13] is MDA-MB-231. Description: Antiproliferative activity against human MDA-MB-231 cells assessed as reduction in cell viability after 72 hrs by MTS assay. Conditions: MDA-MB-231, 72 h. The format is functional, cell-based. A digest of the protocol: as §1
A short description of test [14]: Selectivity index, ratio of IC50 for human KB/VCR cells to IC50 for human KB cells. The format is functional.
Test [15] in a line: Antiproliferative activity against human KB/VCR cells assessed as reduction in cell viability after 72 hrs by MTS assay. The format is functional, cell-based. A digest of the protocol:
as §1

Test [16] is described as follows: Selectivity index, ratio of IC50 for human CCRF-CEM/VBL cells to IC50 for human CCRF-CEM cells. The format is functional.
Test [17] concerns Hs-578T. As to the kind of experiment: Antiproliferative activity against human Hs578T cells assessed as reduction in cell viability after 72 hrs by MTS assay. The format is functional, cell-based. A digest of the protocol: as §1
Test [18] concerns NCI-H1975. Description: Antitumour activity against human NCI-H1975 cells xenografted in Balb/c mouse assessed as tumour size at 4 mg/kg, ip administered three times per week and measured on day 21 (reference value: 2153 +/- 126.3 mm3). The format is functional. A digest of the protocol:
as §2

Test [19] is described as follows: Antitumour activity against human KBtax cells xenografted in Balb/c mouse assessed as reduction in tumour size at 8 mg/kg, ip administered 3 times per week and measured after 21 days (reference value: 1109 +/- 128.3 mm3). The format is functional.
The species named for test [20] is Homo sapiens. Description: Induction of apoptosis in human KBtax cells assessed as PARP cleavage at 30 to 60 nM after 24 hrs by immunoblotting analysis. The format is functional, cell-based.
The subject of test [21] is CL1-0. Description: Induction of apoptosis in human CL1-0 cells assessed as cleaved caspase 3 expression at 20 nM by immunoblotting analysis. The format is functional, cell-based. Conditions: TDE = time-dependent effect.
For test [22], the target named is T1, Tubulin (Homo sapiens). Description: Inhibition of microtubule polymerization in human NCI-H1975 cells at 40 nM after 1 hr followed by exposure to cold and measured at 5 to 60 mins immunofluorescence based assay. The format is cell-based. A digest of the protocol: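 H1975 cells pretreated with 40 nM for 1 h, held cold for 30 min, then returned to 37 °C for varying times. Fixed and stained for α-tubulin by immunofluorescence with DAPI counterstain, then imaged by confocal microscopy.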

The subject of test [23] is HCT-116. Description: Antiproliferative activity against human HCT116 cells assessed as reduction in cell viability after 72 hrs by MTS assay. Conditions: HCT-116, 72 h. The format is functional, cell-based. A digest of the protocol:
as §1

For test [24], the system named is OVCAR-3. As to the kind of experiment: Antiproliferative activity against human OVCAR3 cells assessed as reduction in cell viability after 72 hrs by MTS assay. The format is functional, cell-based. Conditions: OVCAR-3, 72 h. A digest of the protocol: as §1
Test [25] in a line: Antiproliferative activity against human 82T cells assessed as reduction in cell viability after 72 hrs by MTS assay. The format is functional, cell-based. A digest of the protocol:
as §1

The test system of test [26] is NCI-H1975. As to the kind of experiment: Cell cycle arrest in human NCI-H1975 cells assessed as increase in cell population at sub-G1 phase after 24 hrs by propidium iodide-staining based flow cytometry. The format is functional. A digest of the protocol:
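Cells treated for 24 h, then trypsinized and fixed overnight in ice-cold 70% ethanol. Stained for 30 min with propidium iodide (10 µg/mL) plus RNase (20 µg/mL), and DNA content measured by flow cytometry. Mean ± SD.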

Test [27] concerns MOLT-4. Description: Antiproliferative activity against human MOLT4 cells assessed as reduction in cell viability after 72 hrs by MTS assay. The format is functional, cell-based. Conditions: MOLT-4, 72 h. A digest of the protocol: as §1
Test [28] addresses T1, Tubulin (Homo sapiens). As to the kind of experiment: Induction of microtubule depolymerization in human NCI-H1975 cells at 40 nM after 6 hrs by DAPI staining based DAPI staining based confocal microscopic analysis. The format is cell-based. A digest of the protocol:
as §3

For test [29], the system named is CL1-0. As to the kind of experiment: Induction of mitotic arrest in human CL1-0 cells assessed as increase in cyclin B1 expression at 20 to 40 nM after 24 hrs by immunoblotting analysis. The format is functional, cell-based.
The target in test [30] is Tubulin (Sus scrofa) (UniProt P02554+P02550). As to the kind of experiment: Inhibition of porcine tubulin polymerization assessed as inhibition of formation of microtubule asters in centrosome after 8 mins immunofluorescence assay. The format is protein assay. A digest of the protocol:
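Purified centrosomes incubated with compound, then with porcine tubulin in 80 mM PIPES, 1 mM MgCl2, 1 mM EGTA, 1 mM GTP, pH 6.8 for 8 min at 37 °C. Asters fixed in 1% glutaraldehyde and stained for α-tubulin. Fiber length measured on 20 asters per group; mean ± SD.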

One may read the pIC50 as −log10 of the IC50, conventionally taken in molar units.

Chain of Tubulin (Sus scrofa) (P02550 whole entry, looked up): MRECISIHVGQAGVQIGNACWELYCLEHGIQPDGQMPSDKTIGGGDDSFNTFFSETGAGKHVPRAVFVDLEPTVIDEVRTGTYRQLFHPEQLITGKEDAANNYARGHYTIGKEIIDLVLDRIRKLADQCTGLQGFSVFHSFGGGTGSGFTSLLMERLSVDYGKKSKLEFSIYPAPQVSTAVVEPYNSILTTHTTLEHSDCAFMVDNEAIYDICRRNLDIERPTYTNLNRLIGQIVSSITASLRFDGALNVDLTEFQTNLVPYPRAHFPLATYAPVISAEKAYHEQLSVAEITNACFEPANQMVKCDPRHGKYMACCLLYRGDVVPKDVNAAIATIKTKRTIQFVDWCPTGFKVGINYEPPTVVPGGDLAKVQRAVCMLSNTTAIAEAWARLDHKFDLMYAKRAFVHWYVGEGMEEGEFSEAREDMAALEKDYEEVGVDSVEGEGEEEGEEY
Chain of Tubulin (Sus scrofa) (P02554 whole entry, looked up): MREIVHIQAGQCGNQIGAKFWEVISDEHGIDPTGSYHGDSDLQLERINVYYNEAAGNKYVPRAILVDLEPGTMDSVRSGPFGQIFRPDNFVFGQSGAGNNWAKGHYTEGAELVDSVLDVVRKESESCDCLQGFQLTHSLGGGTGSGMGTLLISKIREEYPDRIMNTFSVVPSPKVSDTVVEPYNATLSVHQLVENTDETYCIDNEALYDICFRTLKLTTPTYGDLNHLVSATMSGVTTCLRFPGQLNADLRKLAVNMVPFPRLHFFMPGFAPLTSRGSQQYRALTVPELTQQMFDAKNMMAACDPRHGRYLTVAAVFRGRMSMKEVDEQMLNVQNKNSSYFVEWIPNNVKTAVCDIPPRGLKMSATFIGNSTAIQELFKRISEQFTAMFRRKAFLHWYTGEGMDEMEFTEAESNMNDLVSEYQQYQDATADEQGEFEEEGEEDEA

For `CCOC(=O)c1ccc2[nH]c(-c3cccc(F)c3)cc(=O)c2c1`, the outcome in test [1] was inactive. Moreover, the entries for the “Ratio IC50” value in test [2], in test [14] and in [16] were 0.88, 1 and 0.8, respectively. Also, the pIC50 in test [3] was 7.47; in [4] it was 7.68; in test [7], 7.80; in test [9], 7.52; in test [10] it was 7.62; in test [11] it was 7.66. For the same molecule, the pIC50 in test [12] was 7.70; in test [13], 7.46; in test [15] it was 7.46; in [17], 7.47. The Activity in test [5] turned out to be 972.5 mm3; in test [18], 1333 mm3; in test [19], 528.4 mm3. Further, in test [6], the inhibition entry was “Active”. The outcome in test [8] and in test [20] was Active.

With `CCOC(=O)c1ccc2nc(-c3ccccc3)cc(O)c2c1`, the Activity entry is “Tde” in [21] and “Dose-dependent effect” in test [26]. Besides, the “Ratio IC50” value in [2] is listed as 0.81; in test [14] it was 1; in [16], 0.97. Also, the pIC50 in test [3] was 7.43; in test [4], 7.48; in [23], 7.30; in test [24], 7.55; in test [7] it was 7.36; in [25], 7.46. The negative logarithm of the IC50 (pIC50) is 7.52 in test [9]; 7.48 in [10]; 7.42 in [27]; 7.47 in [11]; 7.35 in [12]; 7.26 in test [13]. Moreover, the figures for the pIC50 in test [15] and in test [17] were 7.43 and 7.39, respectively. For the same molecule, the outcome in test [22], in [28] and in test [29] was Active. In addition, in test [30], the inhibition entry was “Active”.
